Results of several laboratories.
Protocols differ between the studies behind these lines.

Compound | test | system | conditions | quantity | result
Cc1[nH]c(C)c(S(=O)(=O)Nc2ccc(S(F)(F)(F)(F)F)cc2)c1C(=O)N1CCC(F)(F)C1 |  | mouse, plasma | intraperitoneal, 40 mg/kg | half-life | 2.64 h
CC(C)CC(=O)OC[C@H]1O[C@@](C#N)(c2ccc3c(N)ncnn23)[C@H](O)[C@@H]1O | metabolic stability | dog, hepatocytes | 5 µM | hepatocyte CLint | > 318 µL/min/10⁶ cells
Cc1ncsc1-c1ccc([C@H](CC(=O)NCCOCCOCCOCCOCCOCCC(=O)N2CCC(Nc3cc(C(=O)NC[C@H](O)CN4CCc5ccccc5C4)ncn3)CC2)NC(=O)[C@@H]2C[C@@H](O)CN2C(=O)[C@@H](NC(=O)C2(F)CC2)C(C)(C)C)cc1 |  | male Swiss mouse, plasma | intraperitoneal, 50 mg/kg, 8 h, single dose | concentration | > 200 nM
CC(C)=CCC[C@](C)(O[C@@H]1O[C@H](CO)[C@@H](O)[C@H](O)[C@H]1O)[C@H]1CC[C@]2(C)[C@@H]1[C@H](O)C[C@@H]1[C@@]3(C)CC[C@H](O)C(C)(C)[C@@H]3CC[C@]12C |  | mouse, plasma | oral, 10 mg/kg | half-life | 14 h
COc1cc(C(=O)c2nc(-c3cccc4[nH]ccc34)c[nH]2)cc(OC)c1OC |  | male CD-1 mouse, plasma | intraperitoneal, 15 mg/kg | half-life | 0.95 h
CCOC(=O)c1c(NC(=O)CNC(C)C)sc2c1CCCCC2 |  | male mouse, brain | intraperitoneal, 100 mg/kg, single dose | half-life | 2.06 h
CN(C)C1(CNC(=O)c2ccc3c(c2)CCN3C(=O)c2ccccc2)CCOCC1 |  | male C57BL/6 mouse, brain | intraperitoneal, 50 mg/kg, 2 h | concentration | 39 ng/g
CC(C)[C@]12O[C@H]1[C@@H]1O[C@]13[C@]1(O[C@H]1C[C@H]1C4=C(CC[C@@]13C)C(=O)OC4)[C@@H]2O |  | SCID mouse, plasma | intravenous, 0.6 mg/kg | half-life | 0.16 h
